Reference: ChEMBL document CHEMBL1131139, “Synthesis and antibacterial activity of ketolides (6-O-methyl-3-oxoerythromycin derivatives): a new class of antibacterials highly potent against macrolide-resistant and -susceptible respiratory pathogens” (1998)
Converted amounts (≈) assume the structure as drawn.

Tests used:
Assay type in all cases: functional
Escherichia coli = assay: In vitro inhibitory activity against Escherichia coli (250 UC5)
In short: (§1)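 Two-fold agar dilution on Mueller-Hinton agar (pH 7.4). Inoculum from overnight plate cultures suspended in Mueller-Hinton broth, adjusted to 10^9 CFU/mL, diluted 1:200 and spotted by multipoint inoculator at about 10^4 CFU/spot. Plates incubated 37 °C for 20 h. MIC taken as lowest concentration with no visible growth.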

Haemophilus influenzae [1] = assay: In vitro inhibitory activity against Haemophilus influenzae (351CB12); in short: as §1
Haemophilus influenzae [2] = assay: In vitro inhibitory activity against Haemophilus influenzae (351HT3); in short: as §1
[3] = system: Staphylococcus epidermidis; assay: In vitro inhibitory activity against Staphylococcus epidermidis (EryRi 012GO11i); in short: as §1
Staphylococcus aureus [4] = assay: In vitro inhibitory activity against Staphylococcus aureus (011UC4); in short: as §1
Staphylococcus aureus [5] = assay: In vitro inhibitory activity against Staphylococcus aureus (EryRi 011GO25i); in short: as §1
Streptococcus pneumoniae [6] = assay: In vitro inhibitory activity against Streptococcus pneumoniae (032UC1); in short: as §1
Streptococcus pneumoniae [7] = assay: In vitro inhibitory activity against Streptococcus pneumoniae (EryRc 030SJ1); in short: as §1
Streptococcus pneumoniae [8] = assay: In vitro inhibitory activity against Streptococcus pneumoniae (EryRi 030SJ5i); in short: as §1
Streptococcus pyogenes = assay: In vitro inhibitory activity against Streptococcus pyogenes (02A1UC1); in short: as §1
Staphylococcus aureus [9] = assay: In vitro inhibitory activity against Staphylococcus aureus (EryRc 011CB20); in short: as §1

## CC[C@H]1OC(=O)[C@H](C)C(=O)[C@H](C)[C@@H](O[C@@H]2O[C@H](C)C[C@H](N(C)C)[C@H]2O)[C@](C)(OC)C[C@@H](C)C(=O)[C@H](C)[C@H]2N(CCCNc3ccccc3)C(=O)O[C@]12C
Escherichia coli
  MIC: 40 µg/mL (≈ 53.6 µM)
Haemophilus influenzae [1]
  MIC: 1.2 µg/mL (≈ 1.61 µM)
Haemophilus influenzae [2]
  MIC: 2.5 µg/mL (≈ 3.35 µM)
[3]
  MIC: 0.3 µg/mL (≈ 0.402 µM)
Staphylococcus aureus [4]
  MIC: 0.08 µg/mL (≈ 0.107 µM)
Staphylococcus aureus [5]
  MIC: 0.6 µg/mL (≈ 0.804 µM)
Streptococcus pneumoniae [6]
  MIC: 0.02 µg/mL (≈ 0.0268 µM)
Streptococcus pneumoniae [7]
  MIC: 40 µg/mL (≈ 53.6 µM)
Streptococcus pneumoniae [8]
  MIC: 0.6 µg/mL (≈ 0.804 µM)
Streptococcus pyogenes
  MIC: 0.04 µg/mL (≈ 0.0536 µM)
Staphylococcus aureus [9]
  MIC: 40 µg/mL (≈ 53.6 µM)

## CC[C@H]1OC(=O)[C@H](C)C(=O)[C@H](C)[C@@H](O[C@@H]2O[C@H](C)C[C@H](N(C)C)[C@H]2O)[C@](C)(OC)C[C@@H](C)/C(=N\OCCN2CCOCC2)[C@H](C)[C@@H](O)[C@]1(C)O
Escherichia coli
  MIC: 40 µg/mL (≈ 55.9 µM)
Haemophilus influenzae [1]
  MIC: 40 µg/mL (≈ 55.9 µM)
Haemophilus influenzae [2]
  MIC: 40 µg/mL (≈ 55.9 µM)
[3]
  MIC: 2.5 µg/mL (≈ 3.49 µM)
Staphylococcus aureus [4]
  MIC: 1.2 µg/mL (≈ 1.68 µM)
Staphylococcus aureus [5]
  MIC: 10 µg/mL (≈ 14 µM)
Streptococcus pneumoniae [6]
  MIC: 40 µg/mL (≈ 55.9 µM)
Streptococcus pneumoniae [7]
  MIC: 5 µg/mL (≈ 6.98 µM)
Streptococcus pneumoniae [8]
  MIC: 20 µg/mL (≈ 27.9 µM)
Streptococcus pyogenes
  MIC: 0.15 µg/mL (≈ 0.21 µM)
Staphylococcus aureus [9]
  MIC: 40 µg/mL (≈ 55.9 µM)

## CC[C@H]1OC(=O)[C@H](C)C(=O)[C@H](C)[C@@H](O[C@@H]2O[C@H](C)C[C@H](N(C)C)[C@H]2O)[C@](C)(OC)C[C@@H](C)C(=O)[C@H](C)[C@H]2N(NCCCc3cccc(Cl)c3)C(=O)O[C@]12C
Escherichia coli
  MIC: 40 µg/mL (≈ 51.3 µM)
Haemophilus influenzae [1]
  MIC: 2.5 µg/mL (≈ 3.2 µM)
Haemophilus influenzae [2]
  MIC: 1.2 µg/mL (≈ 1.54 µM)
[3]
  MIC: 0.04 µg/mL (≈ 0.0513 µM)
Staphylococcus aureus [4]
  MIC: 0.04 µg/mL (≈ 0.0513 µM)
Staphylococcus aureus [5]
  MIC: 0.08 µg/mL (≈ 0.103 µM)
Streptococcus pneumoniae [6]
  MIC: 0.02 µg/mL (≈ 0.0256 µM)
Streptococcus pneumoniae [7]
  MIC: 2.5 µg/mL (≈ 3.2 µM)
Streptococcus pneumoniae [8]
  MIC: 0.08 µg/mL (≈ 0.103 µM)
Streptococcus pyogenes
  MIC: 0.02 µg/mL (≈ 0.0256 µM)
Staphylococcus aureus [9]
  MIC: 40 µg/mL (≈ 51.3 µM)

## CC[C@H]1OC(=O)[C@H](C)C(=O)[C@H](C)[C@@H](O[C@@H]2O[C@H](C)C[C@H](N(C)C)[C@H]2O)[C@](C)(OC)C[C@@H](C)/C(=N\OCCN2CCCCC2)[C@H](C)[C@@H](O)[C@]1(C)O
Escherichia coli
  MIC: 40 µg/mL (≈ 56 µM)
Haemophilus influenzae [1]
  MIC: 20 µg/mL (≈ 28 µM)
Haemophilus influenzae [2]
  MIC: 40 µg/mL (≈ 56 µM)
[3]
  MIC: 0.6 µg/mL (≈ 0.84 µM)
Staphylococcus aureus [4]
  MIC: 0.6 µg/mL (≈ 0.84 µM)
Staphylococcus aureus [5]
  MIC: 2.5 µg/mL (≈ 3.5 µM)
Streptococcus pneumoniae [6]
  MIC: 10 µg/mL (≈ 14 µM)
Streptococcus pneumoniae [7]
  MIC: 20 µg/mL (≈ 28 µM)
Streptococcus pneumoniae [8]
  MIC: 40 µg/mL (≈ 56 µM)
Streptococcus pyogenes
  MIC: 0.15 µg/mL (≈ 0.21 µM)
Staphylococcus aureus [9]
  MIC: 40 µg/mL (≈ 56 µM)

## CC[C@H]1OC(=O)[C@H](C)C(=O)[C@H](C)[C@@H](O[C@@H]2O[C@H](C)C[C@H](N(C)C)[C@H]2O)[C@](C)(OC)C[C@@H](C)/C(=N\OC2CCCN(CCCC3CCCCC3)C2)[C@H](C)[C@@H](O)[C@]1(C)O (stereo partly drawn)
Escherichia coli
  MIC: 40 µg/mL (≈ 49.4 µM)
Haemophilus influenzae [1]
  MIC: 1.2 µg/mL (≈ 1.48 µM)
Haemophilus influenzae [2]
  MIC: 5 µg/mL (≈ 6.17 µM)
[3]
  MIC: 5 µg/mL (≈ 6.17 µM)
Staphylococcus aureus [4]
  MIC: 0.15 µg/mL (≈ 0.185 µM)
Staphylococcus aureus [5]
  MIC: 2.5 µg/mL (≈ 3.09 µM)
Streptococcus pneumoniae [6]
  MIC: 0.02 µg/mL (≈ 0.0247 µM)
Streptococcus pneumoniae [7]
  MIC: 0.6 µg/mL (≈ 0.741 µM)
Streptococcus pneumoniae [8]
  MIC: 0.15 µg/mL (≈ 0.185 µM)
Streptococcus pyogenes
  MIC: 0.04 µg/mL (≈ 0.0494 µM)
Staphylococcus aureus [9]
  MIC: 40 µg/mL (≈ 49.4 µM)

## CC[C@H]1OC(=O)[C@H](C)C(=O)[C@H](C)[C@@H](O[C@@H]2O[C@H](C)C[C@H](N(C)C)[C@H]2O)[C@](C)(OC)C[C@@H](C)/C(=N\OCCNCCN(C)C)[C@H](C)[C@@H](O)[C@]1(C)O
Escherichia coli
  MIC: 40 µg/mL (≈ 55.8 µM)
Haemophilus influenzae [1]
  MIC: 20 µg/mL (≈ 27.9 µM)
Haemophilus influenzae [2]
  MIC: 40 µg/mL (≈ 55.8 µM)
[3]
  MIC: 1.2 µg/mL (≈ 1.67 µM)
Staphylococcus aureus [4]
  MIC: 0.6 µg/mL (≈ 0.837 µM)
Staphylococcus aureus [5]
  MIC: 5 µg/mL (≈ 6.97 µM)
Streptococcus pneumoniae [6]
  MIC: 0.15 µg/mL (≈ 0.209 µM)
Streptococcus pneumoniae [7]
  MIC: 40 µg/mL (≈ 55.8 µM)
Streptococcus pneumoniae [8]
  MIC: 10 µg/mL (≈ 13.9 µM)
Streptococcus pyogenes
  MIC: 0.15 µg/mL (≈ 0.209 µM)
Staphylococcus aureus [9]
  MIC: 40 µg/mL (≈ 55.8 µM)

## CC[C@H]1OC(=O)[C@H](C)[C@@H](O[C@H]2C[C@@](C)(OC)[C@@H](O)[C@H](C)O2)[C@H](C)[C@@H](O[C@@H]2O[C@H](C)C[C@H](N(C)C)[C@H]2O)[C@](C)(OC)C[C@@H](C)C(=O)[C@H](C)[C@H]2N(CCCCc3ccccc3)C(=O)O[C@]12C
Escherichia coli
  MIC: 40 µg/mL (≈ 44.2 µM)
Haemophilus influenzae [1]
  MIC: 2.5 µg/mL (≈ 2.76 µM)
Haemophilus influenzae [2]
  MIC: 2.5 µg/mL (≈ 2.76 µM)
[3]
  MIC: 40 µg/mL (≈ 44.2 µM)
Staphylococcus aureus [4]
  MIC: 0.3 µg/mL (≈ 0.331 µM)
Staphylococcus aureus [5]
  MIC: 20 µg/mL (≈ 22.1 µM)
Streptococcus pneumoniae [6]
  MIC: 0.02 µg/mL (≈ 0.0221 µM)
Streptococcus pneumoniae [7]
  MIC: 10 µg/mL (≈ 11 µM)
Streptococcus pneumoniae [8]
  MIC: 1.2 µg/mL (≈ 1.33 µM)
Streptococcus pyogenes
  MIC: 0.04 µg/mL (≈ 0.0442 µM)
Staphylococcus aureus [9]
  MIC: 20 µg/mL (≈ 22.1 µM)

## CC[C@H]1OC(=O)[C@H](C)[C@@]2(O)O[C@@](C)(C[C@@H](C)/C(=N\OCOCCOC)[C@H](C)[C@@H](O)[C@]1(C)O)[C@H](O[C@@H]1O[C@H](C)C[C@H](N(C)C)[C@H]1O)[C@H]2C
Escherichia coli
  MIC: 40 µg/mL (≈ 59.1 µM)
Haemophilus influenzae [1]
  MIC: 40 µg/mL (≈ 59.1 µM)
Haemophilus influenzae [2]
  MIC: 40 µg/mL (≈ 59.1 µM)
[3]
  MIC: 40 µg/mL (≈ 59.1 µM)
Staphylococcus aureus [4]
  MIC: 40 µg/mL (≈ 59.1 µM)
Staphylococcus aureus [5]
  MIC: 40 µg/mL (≈ 59.1 µM)
Streptococcus pneumoniae [6]
  MIC: 40 µg/mL (≈ 59.1 µM)
Streptococcus pneumoniae [7]
  MIC: 40 µg/mL (≈ 59.1 µM)
Streptococcus pneumoniae [8]
  MIC: 40 µg/mL (≈ 59.1 µM)
Streptococcus pyogenes
  MIC: 40 µg/mL (≈ 59.1 µM)
Staphylococcus aureus [9]
  MIC: 40 µg/mL (≈ 59.1 µM)
